RGS4 block: human RGS4 inhibition | P49798 | HEK293 M3R/RGS4 inducible, Fluo-4 calcium flux; hits give high values; triggered by carbachol at its EC20 | B-score at 10 µM | 310,000 tested, 0.45% active | AID 463165;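 active = B-score, a plate-corrected calcium signal, over three deviations above library mean, with baseline fluorescence within five deviations of library mean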;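 also: RGS4 expression induced by doxycycline in cells with stable M3 receptor; B-score is computed from the integrated fluorescence ratio over baseline after carbachol; higher B-score means a larger calcium signal and so more RGS4 inhibition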
Target sequence (P49798 whole entry, looked up): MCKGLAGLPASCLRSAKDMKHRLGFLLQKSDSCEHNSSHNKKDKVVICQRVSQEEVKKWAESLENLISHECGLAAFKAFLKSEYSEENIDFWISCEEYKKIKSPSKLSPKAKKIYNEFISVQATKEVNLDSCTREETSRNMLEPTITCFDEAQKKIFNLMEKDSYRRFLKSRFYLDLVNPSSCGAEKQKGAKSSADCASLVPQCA
MrgX1 PAM: allosterically activates human MrgX1 receptor signaling | 310,000 tested, 0.63% active | MrgX1-HEK293, Fluo-4 calcium flux, FDSS; hits give high values | Q96LB2 | AID 588675 | B-score at 10 µM;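 active = plate-corrected calcium response at least 3 library SD above typical, normal starting fluorescence, not activating the receptor alone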;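 also: compound read alongside a low EC10 to EC30 dose of BAM8-22 agonist; peak minus trough fluorescence over baseline measured at the second addition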
Target sequence (Q96LB2 whole entry, looked up): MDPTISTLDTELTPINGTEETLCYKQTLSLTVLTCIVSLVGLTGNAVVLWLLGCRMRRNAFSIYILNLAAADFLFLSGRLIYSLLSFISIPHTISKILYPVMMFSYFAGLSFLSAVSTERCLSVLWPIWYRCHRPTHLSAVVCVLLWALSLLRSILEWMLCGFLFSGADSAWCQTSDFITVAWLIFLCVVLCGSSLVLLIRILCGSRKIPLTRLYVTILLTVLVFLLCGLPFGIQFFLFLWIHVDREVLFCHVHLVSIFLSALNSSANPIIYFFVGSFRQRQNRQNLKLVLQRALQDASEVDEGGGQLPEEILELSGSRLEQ
MrgX1 antagonist: antagonists of human MrgX1 receptor; Q96LB2; MRGX1-HEK293 calcium flux, Fluo-4, BAM8-22 antagonism; hits give low values; B-score at 10 µM; 310,000 tested, 1.3% active; AID 588676;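 active = calcium-response B-score plate-corrected more than 3 library SD below zero, starting fluorescence within 5 deviations, no agonist response on first addition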;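 also: peak minus trough fluorescence over baseline after final BAM8-22 challenge near maximal dose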
Kir21 block: Kir2.1 (mouse) channel inhibition | P35561 | B-score at 10 µM | AID 1672 | 310,000 tested, 0.85% active | HEK293-Kir2.1, FluxOR thallium flux fluorescence; hits give low values;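 active = fluorescence ratio B-score at or below minus 3 SD of library scores, with starting-brightness B-score within 2 SD, cut at about -4.2 in these data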;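 also: channel flux triggered by added potassium and thallium sulfate stimulus; B-score of peak minus minimum fluorescence over baseline after thallium stimulus; more negative B-score means stronger Kir2.1 block with less thallium influx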
MrgX1 agonist: agonists of human MrgX1 receptor; Q96LB2; MrgX1-HEK293 cells, Fluo-4 calcium fluorescence, agonist mode; hits give high values; B-score at 10 µM; 310,000 tested, 0.44% active; AID 588627;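 active = calcium response B-score plate-corrected fluorescence ratio at least 3 library SD, with starting fluorescence B-score inside 5 SD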
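Material: MrgX1-expressing HEK293 cells / Dosing: compound as first of three additions / Incubation: overnight seeding, then 1 h dark dye loading / Signal: Fluo-4 NW calcium fluorescence / Evaluation: B-scored fluorescence response ratio / Benchmarks: positive and negative control wells on each plate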
RGS4 pot: RGS4 potentiation or activation. B-score at 10 µM. HEK293 M3R/inducible RGS4, carbachol calcium flux Fluo4; hits give low values. 310,000 tested, 0.92% active. AID 463111;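 active = B-score of the integrated calcium signal more than 4 SD below the library mean, with starting fluorescence not abnormally high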;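 also: negative B-score means reduced calcium response which marks RGS4 activation or potentiation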
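System – HEK293 FlpIn-TREx cells, stable M3R, doxycycline-inducible RGS4 · Reagent – ECmax carbachol challenge · Times – compound preincubation 20 min at room temperature before agonist · Technique – Fluo4 fluorescence kinetic imaging of calcium · Measure – B score of integrated Fluo4 ratio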
* hit, by the source's call; i = inactive; / = no result shown. The list is not random: actives were taken first. Their share in the collection is about 4.1%.

SMILES | RGS4 block | MrgX1 PAM | MrgX1 antagonist | Kir21 block | MrgX1 agonist | RGS4 pot
CCN1/C(=C/c2ccc3cc(C)ccc3[n+]2CC)Sc2ccc3sccc3c21 | i | i | i | -0.86 | 39* | i
NC1=NC(=O)/C(=C/c2ccc(-c3ccc(S(N)(=O)=O)cc3)o2)S1 | i | i | -4.7* | 0.4 | i | i
Cc1ccc(Sc2nc(C)cc(C)c2S(C)(=O)=O)cc1 | i | i | i | -0.28 | i | i
COc1ccc(O)c(/C=C2/SC(=S)N(Cc3ccccc3)C2=O)c1 | i | i | -5.1* | -0.72 | i | i
COc1ccc(C)cc1-n1nc2ccccc2n1 | i | i | i | 0.01 | i | i
OC(CNCCc1ccc(C(F)(F)F)cc1)COc1cccc2ccccc12 (centres undefined) | i | i | i | -8* | i | i
CN(C)/C=C1\C(=O)N(c2ccc([N+](=O)[O-])cc2)N=C1c1ccccc1 | i | i | i | -1.2 | 50* | i
CC(c1ccccc1)N1C(=O)c2ccc(C(=O)Nc3ccc(Br)cc3C(=O)O)cc2C1=O (centres undefined) | i | i | -11* | -1.1 | i | i
CN1CCN(C2=Nc3cc(Cl)ccc3Nc3ccccc32)CC1 | i | i | i | -1.2 | i | -7.5*
Cc1ccc2nc(C)c3c(c2c1)N(c1ccc(F)cc1)CC3 | i | i | i | -5.3* | i | i
Cc1ccc(OCc2cc(C(=O)N(C)Cc3nccn3C)no2)cc1C | i | i | i | -0.39 | i | i
CNc1nc(C)cc(C)c1S(=O)(=O)c1ccc(C)cc1 | i | i | i | -5.8* | i | i
CC(C)c1cc(=O)oc2c3c4c(cc12)CCCN4CCC3 | i | i | i | -0.93 | i | i
O=c1ccc2cc3c([nH]c4ccc(Br)cc43)oc-2c1O | i | 11* | i | 0.76 | i | i
CCOC(=O)c1c(C)n(-c2ccccc2)c2ccc(O)c(CN(C)C)c12 | i | i | i | -4.7* | i | i
COc1ccccc1N1CCN(C(=O)c2sc3nc(C)nc(N4CCN(c5ccccn5)CC4)c3c2C)CC1 | i | i | i | 1.4 | i | -8.2*
C(#Cc1ccccc1)C[N+]1(CC#Cc2ccccc2)CCCC1 | i | i | i | -1.2 | i | -8.1*
Cc1ccc(CNCCCSc2nc(C)cc(C)n2)cc1 | i | i | i | -4.9* | i | i
COC(C/C=C\[C@H](O)[C@H](C)OCc1ccccc1)OC | i | i | -5.4* | 2.1 | i | i
O=C(c1ccccc1)c1ccc(OCC(O)CNC2CCCc3ccccc32)cc1 (centres undefined) | i | i | i | -6.2* | i | i
COC(=O)c1cc(S(=O)(=O)NC2CCC(C)CC2)cn1C (centres undefined) | i | i | i | 1.2 | i | i
COCCNC(=O)C(=O)NNC(=O)COc1ccc(OC)cc1 | i | i | i | 1.1 | i | i
Cc1c(NC(=O)Nc2cc(Cl)ccc2Cl)c(=O)n(-c2ccccc2)n1C | i | i | i | -1.2 | i | i
COCCn1c(SCC(=O)Nc2nc(C)c(Cl)cc2Cl)nc2ccccc21 | i | i | i | -6.3* | i | i
Nc1c(-c2ccc(Cl)cc2)cnn1-c1cc(C(F)(F)F)cc(C(F)(F)F)c1 | i | 14* | i | 0.53 | i | i
SMILES | RGS4 block | MrgX1 PAM | MrgX1 antagonist | Kir21 block | MrgX1 agonist | RGS4 pot
c1ccc2c3c(c(CN4CCCC4)cc2c1)COC3 | i | i | i | -0.57 | i | i
O=C(Nc1cccc(NC(=O)c2ccc(-c3ccc(Br)cc3)o2)c1)c1ccccc1 | i | i | -4.6* | -0.48 | i | i
Cc1cc(C)n(-c2ccc(C(F)(F)F)cc2[N+](=O)[O-])n1 | i | i | i | 0.23 | i | -9.3*
COc1ccc(-c2cn[nH]c2-c2ccc(OCc3ccc([N+](=O)[O-])cc3)cc2O)cc1OC | i | i | i | 1.5 | i | i
COc1ccc(-c2nc(CCl)cs2)cc1OC | i | i | i | -0.67 | i | i
CCCCCCCCNC(=O)c1ccc(C)cc1 | i | i | i | -0.32 | 32* | i
Cc1cccc(-c2cc(C(=O)N/N=C/c3cccnc3)c3ccccc3n2)c1 | i | i | i | -0.87 | i | i
CSc1ccccc1OCc1cc(C(=O)NCCCc2ccccc2)no1 | i | i | i | 0.33 | i | i
Clc1ccc(CSc2nnc(-c3sccc3-n3cccc3)o2)cc1 | i | i | -4.8* | -2.5 | i | i
CC1CC=C2C(C#N)=C(N)C(C#N)(C#N)C(c3cccs3)C2C1 (centres undefined) | i | i | -5.6* | -4.2 | i | i
COc1ccc(-n2c(-c3ccc(Cl)cc3)c[n+]3c2CCc2ccccc2-3)cc1 | i | i | i | -2.4 | i | i
Cc1cc(NC(=O)CSCC(=O)OCC(=O)Nc2cc(C)c(C)cc2[N+](=O)[O-])no1 | i | i | i | 0.58 | i | i
CC(c1ccc(C(C)(C)C)cc1)S(=O)CC(O)CO (centres undefined) | i | i | i | -0.2 | i | i
CCCCCCCC[n+]1cccc2c3ccccc3ccc21 | i | i | i | -11* | i | -9.9*
O=C(Nc1ncc2c(n1)-c1ccccc1CC2)c1cccc(Cl)c1 | i | i | i | 1.7 | i | i
CCN1CCN(CC(=O)N2N=C(c3cccs3)CC2c2ccc(F)cc2)C(=O)C1=O (centres undefined) | i | i | i | -0.29 | i | i
N#C/C(=C\c1cccnc1)c1nc2c(s1)CCCC2 | i | i | -5.5* | 0.3 | i | i
C#CCOCCOCCOCCNc1nc(N2CCN(C(=O)CCCCCCCCCCNC(=O)[C@H]([C@@H](C)CC)n3cc(CCCCCN)nn3)CC2)nc(N2CCN(C(=O)CCCCCCCCCCNC(=O)[C@H]([C@@H](C)CC)n3cc(CCCCN=C(N)N)nn3)CC2)n1 | / | i | i | / | 81* | /
NC(=O)[C@@H]1CCCCNc2c(I)cc([N+](=O)[O-])cc2C(=O)N[C@@H](CCC(=O)O)C(=O)N[C@@H](CO)C(=O)N1 | i | i | i | 1.7 | i | i
O=C(O)Cc1ccc(NC(=O)C2CC=CCC2C(=O)O)cc1 (centres undefined) | i | i | -8.3* | 0.19 | i | i
CC(C)(C)c1ccc(/C=N/NC(=O)C(=O)NCCCN2CCOCC2)cc1 | i | i | i | 0.74 | i | i
COc1ccccc1NC1=C(Cl)C(=O)N(c2ccccc2)C1=O | i | 11* | i | 1.1 | i | i
